Test results as given in ChEMBL document CHEMBL4028865, “Targeted Polypharmacology: Discovery of a Highly Potent Non-Hydroxamate Dual Matrix Metalloproteinase (MMP)-10/-13 Inhibitor” (J Med Chem, 2017).

These molecules were tested against T1, Stromelysin-2 (Homo sapiens, UniProt P09238) (assay: Inhibition of MMP10 (unknown origin) assessed as residual activity at 10 uM using (5-FAM/QX) FRET peptide as substrate by fluorescence assay relative to control). Conditions: not given.
In short: (§1)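 Residual enzyme activity read at a single 10 μM inhibitor concentration, in duplicate. Fluorescence assay on cleavage of the QXL520/5-FAM FRET peptide. Buffer was 50 mM HEPES pH 7.5 with 10 mM CaCl₂, 0.01% Brij-35 and 0.1 mg/ml BSA. GM6001 served as control inhibitor. Same assay system as the IC50 determinations.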
Target sequence in this assay (P09238 99-476 limits assumed): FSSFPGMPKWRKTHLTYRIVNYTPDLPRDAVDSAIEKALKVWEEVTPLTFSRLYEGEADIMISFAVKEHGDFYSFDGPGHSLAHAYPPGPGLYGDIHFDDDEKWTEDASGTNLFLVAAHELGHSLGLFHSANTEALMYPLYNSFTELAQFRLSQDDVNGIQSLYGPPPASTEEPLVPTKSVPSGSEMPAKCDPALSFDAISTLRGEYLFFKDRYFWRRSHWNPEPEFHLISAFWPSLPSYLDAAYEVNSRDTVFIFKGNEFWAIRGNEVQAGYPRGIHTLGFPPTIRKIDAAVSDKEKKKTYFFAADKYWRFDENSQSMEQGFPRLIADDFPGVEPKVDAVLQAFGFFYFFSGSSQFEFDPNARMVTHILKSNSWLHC

Row | Activity [%] | Compound
1 | 7.1 | COc1cc(CNC(=O)C#Cc2cn(Cc3ccc(C(=O)N(C)C)cc3)c(=O)[nH]c2=O)ccc1F
2 | 15.4 | CNC(=O)c1ccc(Cn2cc(C#CC(=O)NCc3ccc(F)c(OC)c3)c(=O)[nH]c2=O)cc1

The next lines start with the molecule.

Row | Compound | Activity [%]
3 | COc1cc(CNC(=O)C#Cc2cn(Cc3ccc(C(=O)NC(C)(C)C)cc3)c(=O)[nH]c2=O)ccc1F | 55.7
4 | COc1cc(CNC(=O)C#Cc2cn(Cc3ccc(C(=O)N[C@H](CO)C(=O)O)cc3)c(=O)[nH]c2=O)ccc1F | 77
5 | COc1cc(CNC(=O)C#Cc2cn(Cc3ccc(-c4cnco4)cc3)c(=O)[nH]c2=O)ccc1F | 2.8
6 | COc1cc(CNC(=O)C#Cc2cn(Cc3ccc(S(=O)(=O)NC4CC4)cc3)c(=O)[nH]c2=O)ccc1F | 19.6
7 | COc1cc(CNC(=O)C#Cc2cn(Cc3ccc(S(=O)(=O)NC(C)(C)C)cc3)c(=O)[nH]c2=O)ccc1F | 6.9

The molecules below were run against T2, Collagenase 3 (Homo sapiens, UniProt P45452) (assay: Inhibition of C-terminal tagged human recombinant MMP13 catalytic domain expressed in Escherichia coli assessed as residual activity at 10 uM using (5-FAM/QX) FRET peptide as substrate by fluorescence assay relative to control). Conditions: not given.
In short: as §1

Row | Activity [%] | Compound
8 | 1.4 | COc1cc(CNC(=O)C#Cc2cn(Cc3ccc(C(=O)N(C)C)cc3)c(=O)[nH]c2=O)ccc1F
9 | 7.5 | CNC(=O)c1ccc(Cn2cc(C#CC(=O)NCc3ccc(F)c(OC)c3)c(=O)[nH]c2=O)cc1

Second part, the molecule before the results:

Row | Compound | Activity [%]
10 | COc1cc(CNC(=O)C#Cc2cn(Cc3ccc(C(=O)NC(C)(C)C)cc3)c(=O)[nH]c2=O)ccc1F | 13.3
11 | COc1cc(CNC(=O)C#Cc2cn(Cc3ccc(C(=O)N[C@H](CO)C(=O)O)cc3)c(=O)[nH]c2=O)ccc1F | 5.6
12 | COc1cc(CNC(=O)C#Cc2cn(Cc3ccc(-c4cnco4)cc3)c(=O)[nH]c2=O)ccc1F | 0.4
13 | COc1cc(CNC(=O)C#Cc2cn(Cc3ccc(S(=O)(=O)NC4CC4)cc3)c(=O)[nH]c2=O)ccc1F | 2.2
14 | COc1cc(CNC(=O)C#Cc2cn(Cc3ccc(S(=O)(=O)NC(C)(C)C)cc3)c(=O)[nH]c2=O)ccc1F | 1.7

What follows are molecules tested against T1, Stromelysin-2 (assay: Inhibition of MMP10 (unknown origin) assessed using (5-FAM/QX) FRET peptide as substrate by fluorescence assay). Conditions: read-out: IC50.
In short: (§2)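 IC50 from 10 concentrations in 3-fold dilution, starting at 10 μM or 100 μM, with two to six replicates. Run only for compounds leaving under 20% residual activity at 10 μM. Fluorescence read-out of QXL520/5-FAM FRET peptide cleavage in 50 mM HEPES pH 7.5, 10 mM CaCl₂, 0.01% Brij-35 and 0.1 mg/ml BSA. Four-parameter least-squares fit; GM6001 as control.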
Target sequence in this assay (P09238 whole entry): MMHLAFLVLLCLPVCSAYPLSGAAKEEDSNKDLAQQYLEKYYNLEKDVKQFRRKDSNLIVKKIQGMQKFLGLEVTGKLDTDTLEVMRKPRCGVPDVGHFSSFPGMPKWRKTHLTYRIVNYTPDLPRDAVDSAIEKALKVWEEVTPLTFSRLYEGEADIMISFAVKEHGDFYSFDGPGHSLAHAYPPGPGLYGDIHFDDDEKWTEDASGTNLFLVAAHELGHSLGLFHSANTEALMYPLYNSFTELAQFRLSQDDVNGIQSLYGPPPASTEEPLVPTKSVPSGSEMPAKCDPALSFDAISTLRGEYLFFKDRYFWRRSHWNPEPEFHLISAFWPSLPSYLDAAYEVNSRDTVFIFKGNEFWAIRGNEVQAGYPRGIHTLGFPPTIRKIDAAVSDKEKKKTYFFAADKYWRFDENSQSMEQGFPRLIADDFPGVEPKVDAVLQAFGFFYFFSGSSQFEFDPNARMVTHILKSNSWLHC

Row | IC50 [nM] | Compound
15 | 243 | COc1cc(CNC(=O)C#Cc2cn(Cc3ccc(C(=O)N(C)C)cc3)c(=O)[nH]c2=O)ccc1F
16 | 635 | CNC(=O)c1ccc(Cn2cc(C#CC(=O)NCc3ccc(F)c(OC)c3)c(=O)[nH]c2=O)cc1

Further lines, the molecule ahead of its results:

Row | Compound | IC50 [nM]
17 | COc1cc(CNC(=O)C#Cc2cn(Cc3ccc(-c4cnco4)cc3)c(=O)[nH]c2=O)ccc1F | 31
18 | COc1cc(CNC(=O)C#Cc2cn(Cc3ccc(S(=O)(=O)NC4CC4)cc3)c(=O)[nH]c2=O)ccc1F | 110
19 | COc1cc(CNC(=O)C#Cc2cn(Cc3ccc(S(=O)(=O)NC(C)(C)C)cc3)c(=O)[nH]c2=O)ccc1F | 131

Same assay, conditions: read-out: pIC50 (converted)

Row | IC50 [nM] | Compound
20 | 186 to 589 | COc1cc(CNC(=O)C#Cc2cn(Cc3ccc(C(=O)N(C)C)cc3)c(=O)[nH]c2=O)ccc1F
21 | 479 to 832 | CNC(=O)c1ccc(Cn2cc(C#CC(=O)NCc3ccc(F)c(OC)c3)c(=O)[nH]c2=O)cc1

Continued, molecule first:

Row | Compound | IC50 [nM]
22 | COc1cc(CNC(=O)C#Cc2cn(Cc3ccc(-c4cnco4)cc3)c(=O)[nH]c2=O)ccc1F | 24.5 to 29.5
23 | COc1cc(CNC(=O)C#Cc2cn(Cc3ccc(S(=O)(=O)NC4CC4)cc3)c(=O)[nH]c2=O)ccc1F | 67.6 to 112
24 | COc1cc(CNC(=O)C#Cc2cn(Cc3ccc(S(=O)(=O)NC(C)(C)C)cc3)c(=O)[nH]c2=O)ccc1F | 51.3 to 141

Each molecule was assayed against T2, Collagenase 3 (assay: Inhibition of C-terminal tagged human recombinant MMP13 catalytic domain expressed in Escherichia coli using (5-FAM/QX) FRET peptide as substrate by fluorescence assay). Conditions: read-out: IC50.
In short: as §2

Row | IC50 [nM] | Compound
25 | 89 | COc1cc(CNC(=O)C#Cc2cn(Cc3ccc(C(=O)N(C)C)cc3)c(=O)[nH]c2=O)ccc1F
26 | 86 | CNC(=O)c1ccc(Cn2cc(C#CC(=O)NCc3ccc(F)c(OC)c3)c(=O)[nH]c2=O)cc1

Second part, the molecule before the results:

Row | Compound | IC50 [nM]
27 | COc1cc(CNC(=O)C#Cc2cn(Cc3ccc(-c4cnco4)cc3)c(=O)[nH]c2=O)ccc1F | 5
28 | COc1cc(CNC(=O)C#Cc2cn(Cc3ccc(S(=O)(=O)NC4CC4)cc3)c(=O)[nH]c2=O)ccc1F | 14
29 | COc1cc(CNC(=O)C#Cc2cn(Cc3ccc(S(=O)(=O)NC(C)(C)C)cc3)c(=O)[nH]c2=O)ccc1F | 26

Same assay, conditions: read-out: pIC50 (converted)

Row | IC50 [nM] | Compound
30 | 70.8 to 110 | COc1cc(CNC(=O)C#Cc2cn(Cc3ccc(C(=O)N(C)C)cc3)c(=O)[nH]c2=O)ccc1F
31 | 67.6 to 112 | CNC(=O)c1ccc(Cn2cc(C#CC(=O)NCc3ccc(F)c(OC)c3)c(=O)[nH]c2=O)cc1

Second part, the molecule before the results:

Row | Compound | IC50 [nM]
32 | COc1cc(CNC(=O)C#Cc2cn(Cc3ccc(-c4cnco4)cc3)c(=O)[nH]c2=O)ccc1F | 3.63 to 5.5
33 | COc1cc(CNC(=O)C#Cc2cn(Cc3ccc(S(=O)(=O)NC4CC4)cc3)c(=O)[nH]c2=O)ccc1F | 10.2 to 11.7
34 | COc1cc(CNC(=O)C#Cc2cn(Cc3ccc(S(=O)(=O)NC(C)(C)C)cc3)c(=O)[nH]c2=O)ccc1F | 12 to 20.9

These molecules were tested against T3, Interstitial collagenase (Homo sapiens) (UniProt P03956) (assay: Inhibition of MMP1 (unknown origin) assessed as residual activity at 10 uM using (5-FAM/QX) FRET peptide as substrate by fluorescence assay relative to control). Conditions: not given.
T3 sequence (whole entry): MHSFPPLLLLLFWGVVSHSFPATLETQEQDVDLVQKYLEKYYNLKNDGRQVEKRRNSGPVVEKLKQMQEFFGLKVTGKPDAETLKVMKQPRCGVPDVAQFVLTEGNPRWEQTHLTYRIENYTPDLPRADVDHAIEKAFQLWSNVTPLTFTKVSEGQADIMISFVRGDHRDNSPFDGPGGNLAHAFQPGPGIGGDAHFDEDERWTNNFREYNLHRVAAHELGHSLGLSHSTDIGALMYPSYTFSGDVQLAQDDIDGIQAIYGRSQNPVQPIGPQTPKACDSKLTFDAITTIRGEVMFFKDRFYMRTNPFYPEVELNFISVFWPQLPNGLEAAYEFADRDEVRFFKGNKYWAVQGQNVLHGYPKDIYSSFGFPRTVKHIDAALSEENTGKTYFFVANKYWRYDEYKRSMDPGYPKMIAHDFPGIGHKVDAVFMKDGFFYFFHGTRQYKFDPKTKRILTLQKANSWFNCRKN
In short: as §1

Row | Activity [%] | Compound
35 | 100 | COc1cc(CNC(=O)C#Cc2cn(Cc3ccc(-c4cnco4)cc3)c(=O)[nH]c2=O)ccc1F

The molecules below were run against 72 kDa type IV collagenase (Homo sapiens) (UniProt P08253) (assay: Inhibition of C-terminal tagged human recombinant MMP2 catalytic domain expressed in Escherichia coli assessed as residual activity at 10 uM using (5-FAM/QX) FRET peptide as substrate by fluorescence assay relative to control). Conditions: not given.
72 kDa type IV collagenase (Homo sapiens), sequence (P08253 110-660 limits assumed): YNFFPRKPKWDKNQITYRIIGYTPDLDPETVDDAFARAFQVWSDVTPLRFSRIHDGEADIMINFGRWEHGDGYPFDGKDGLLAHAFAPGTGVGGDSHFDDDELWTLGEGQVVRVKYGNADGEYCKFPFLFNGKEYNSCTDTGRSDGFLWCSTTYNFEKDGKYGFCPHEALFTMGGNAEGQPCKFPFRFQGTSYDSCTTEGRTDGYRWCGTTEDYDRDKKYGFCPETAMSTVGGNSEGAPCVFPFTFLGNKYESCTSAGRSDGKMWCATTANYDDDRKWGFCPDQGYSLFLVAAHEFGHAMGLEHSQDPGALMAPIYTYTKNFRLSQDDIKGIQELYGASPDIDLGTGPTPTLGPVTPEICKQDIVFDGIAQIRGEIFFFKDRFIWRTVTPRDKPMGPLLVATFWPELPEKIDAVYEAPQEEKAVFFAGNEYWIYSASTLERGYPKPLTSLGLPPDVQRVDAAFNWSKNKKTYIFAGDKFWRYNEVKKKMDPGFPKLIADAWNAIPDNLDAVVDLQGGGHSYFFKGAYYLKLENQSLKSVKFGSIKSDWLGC
In short: as §1

Row | Activity [%] | Compound
36 | 100 | COc1cc(CNC(=O)C#Cc2cn(Cc3ccc(-c4cnco4)cc3)c(=O)[nH]c2=O)ccc1F

What follows are molecules tested against Stromelysin-1 (Homo sapiens) (UniProt P08254) (assay: Inhibition of C-terminal tagged human recombinant MMP3 catalytic domain expressed in Escherichia coli assessed as residual activity at 10 uM using (5-FAM/QX) FRET peptide as substrate by fluorescence assay relative to control). Conditions: not given.
Stromelysin-1 (Homo sapiens), sequence (P08254 100-477 limits assumed): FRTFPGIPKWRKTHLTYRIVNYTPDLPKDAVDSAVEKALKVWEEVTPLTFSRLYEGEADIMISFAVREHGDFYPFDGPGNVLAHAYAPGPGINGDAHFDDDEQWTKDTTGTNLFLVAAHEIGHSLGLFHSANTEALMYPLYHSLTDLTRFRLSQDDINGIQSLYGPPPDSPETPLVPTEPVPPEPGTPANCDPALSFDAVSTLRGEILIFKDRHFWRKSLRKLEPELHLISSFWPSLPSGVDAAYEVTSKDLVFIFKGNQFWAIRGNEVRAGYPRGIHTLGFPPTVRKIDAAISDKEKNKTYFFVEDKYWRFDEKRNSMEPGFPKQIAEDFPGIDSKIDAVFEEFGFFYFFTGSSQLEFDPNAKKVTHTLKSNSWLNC
In short: as §1

Row | Activity [%] | Compound
37 | 37.3 | COc1cc(CNC(=O)C#Cc2cn(Cc3ccc(-c4cnco4)cc3)c(=O)[nH]c2=O)ccc1F

The molecules below were run against T4, Matrilysin (Homo sapiens) (UniProt P09237) (assay: Inhibition of C-terminal tagged human recombinant MMP7 catalytic domain expressed in Escherichia coli assessed as residual activity at 10 uM using (5-FAM/QX) FRET peptide as substrate by fluorescence assay relative to control). Conditions: not given.
T4 sequence (whole entry): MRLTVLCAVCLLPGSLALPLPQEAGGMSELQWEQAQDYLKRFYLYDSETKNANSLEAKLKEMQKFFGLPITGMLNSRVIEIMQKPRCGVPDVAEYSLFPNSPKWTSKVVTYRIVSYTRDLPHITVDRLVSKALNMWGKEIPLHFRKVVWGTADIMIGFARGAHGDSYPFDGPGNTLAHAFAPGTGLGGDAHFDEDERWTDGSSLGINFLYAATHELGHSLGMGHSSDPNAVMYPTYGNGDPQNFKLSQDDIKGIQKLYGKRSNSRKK
In short: as §1

Row | Activity [%] | Compound
38 | 87.1 | COc1cc(CNC(=O)C#Cc2cn(Cc3ccc(-c4cnco4)cc3)c(=O)[nH]c2=O)ccc1F

The molecules below were run against Neutrophil collagenase (Homo sapiens) (UniProt P22894) (assay: Inhibition of MMP8 (unknown origin) assessed as residual activity at 10 uM using (5-FAM/QX) FRET peptide as substrate by fluorescence assay relative to control). Conditions: not given.
Neutrophil collagenase (Homo sapiens), sequence (P22894 101-467 limits assumed): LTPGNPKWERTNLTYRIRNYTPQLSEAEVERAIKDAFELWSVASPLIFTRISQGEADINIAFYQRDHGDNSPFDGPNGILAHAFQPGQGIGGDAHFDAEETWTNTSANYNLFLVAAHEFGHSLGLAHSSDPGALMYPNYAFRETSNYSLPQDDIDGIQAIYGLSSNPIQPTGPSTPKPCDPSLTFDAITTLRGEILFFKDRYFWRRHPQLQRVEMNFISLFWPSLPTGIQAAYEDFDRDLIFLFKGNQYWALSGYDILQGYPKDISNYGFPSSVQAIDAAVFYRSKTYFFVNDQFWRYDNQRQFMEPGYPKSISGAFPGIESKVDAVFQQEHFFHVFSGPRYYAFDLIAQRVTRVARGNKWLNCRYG
In short: as §1

Row | Activity [%] | Compound
39 | 96.7 | COc1cc(CNC(=O)C#Cc2cn(Cc3ccc(-c4cnco4)cc3)c(=O)[nH]c2=O)ccc1F

What follows are molecules tested against Matrix metalloproteinase-9 (Homo sapiens) (UniProt P14780) (assay: Inhibition of MMP9 (unknown origin) assessed as residual activity at 10 uM using (5-FAM/QX) FRET peptide as substrate by fluorescence assay relative to control). Conditions: not given.
Matrix metalloproteinase-9 (Homo sapiens), sequence (P14780 whole entry): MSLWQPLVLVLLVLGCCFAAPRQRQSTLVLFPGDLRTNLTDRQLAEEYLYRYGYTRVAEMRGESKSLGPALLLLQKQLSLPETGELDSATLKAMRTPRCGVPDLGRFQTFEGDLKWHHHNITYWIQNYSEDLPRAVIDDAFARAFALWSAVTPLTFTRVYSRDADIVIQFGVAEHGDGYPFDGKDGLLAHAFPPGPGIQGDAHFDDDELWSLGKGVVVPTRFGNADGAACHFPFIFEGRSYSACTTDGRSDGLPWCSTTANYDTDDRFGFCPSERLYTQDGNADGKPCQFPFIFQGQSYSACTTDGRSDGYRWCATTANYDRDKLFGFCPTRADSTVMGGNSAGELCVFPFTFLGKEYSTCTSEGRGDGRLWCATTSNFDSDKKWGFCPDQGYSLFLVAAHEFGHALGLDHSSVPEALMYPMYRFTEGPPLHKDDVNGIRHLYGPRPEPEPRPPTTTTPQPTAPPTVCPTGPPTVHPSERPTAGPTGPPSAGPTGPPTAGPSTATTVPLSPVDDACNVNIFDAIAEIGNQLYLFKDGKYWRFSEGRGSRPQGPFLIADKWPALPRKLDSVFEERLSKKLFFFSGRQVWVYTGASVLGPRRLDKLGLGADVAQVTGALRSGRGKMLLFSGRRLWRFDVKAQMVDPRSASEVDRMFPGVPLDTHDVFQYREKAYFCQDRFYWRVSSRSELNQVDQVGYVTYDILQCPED
In short: as §1

Row | Activity [%] | Compound
40 | 97.8 | COc1cc(CNC(=O)C#Cc2cn(Cc3ccc(-c4cnco4)cc3)c(=O)[nH]c2=O)ccc1F

The molecules below were run against Macrophage metalloelastase (Homo sapiens) (UniProt P39900) (assay: Inhibition of C-terminal tagged human recombinant MMP12 catalytic domain expressed in Escherichia coli assessed as residual activity at 10 uM using (5-FAM/QX) FRET peptide as substrate by fluorescence assay relative to control). Conditions: not given.
Macrophage metalloelastase (Homo sapiens), sequence (P39900 106-470 limits assumed): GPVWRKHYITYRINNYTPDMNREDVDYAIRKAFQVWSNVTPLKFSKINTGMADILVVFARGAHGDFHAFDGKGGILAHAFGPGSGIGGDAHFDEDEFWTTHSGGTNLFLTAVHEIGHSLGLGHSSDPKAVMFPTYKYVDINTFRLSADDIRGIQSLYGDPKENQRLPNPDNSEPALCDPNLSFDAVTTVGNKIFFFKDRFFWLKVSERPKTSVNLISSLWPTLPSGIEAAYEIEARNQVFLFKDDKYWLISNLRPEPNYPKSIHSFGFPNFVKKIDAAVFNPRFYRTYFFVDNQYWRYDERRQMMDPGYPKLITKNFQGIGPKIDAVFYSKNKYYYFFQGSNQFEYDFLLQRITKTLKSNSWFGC
In short: as §1

Row | Activity [%] | Compound
41 | 88.5 | COc1cc(CNC(=O)C#Cc2cn(Cc3ccc(-c4cnco4)cc3)c(=O)[nH]c2=O)ccc1F

These molecules were tested against Matrix metalloproteinase-14 (Homo sapiens) (UniProt P50281) (assay: Inhibition of C-terminal tagged human recombinant MMP14 catalytic domain expressed in Escherichia coli assessed as residual activity at 10 uM using (5-FAM/QX) FRET peptide as substrate by fluorescence assay relative to control). Conditions: not given.
In short: as §1

Row | Activity [%] | Compound
42 | 97.6 | COc1cc(CNC(=O)C#Cc2cn(Cc3ccc(-c4cnco4)cc3)c(=O)[nH]c2=O)ccc1F
